Results from the RNAGym collection of RNA variant scans (doi:10.1126/science.aae0568).
This sample holds only a part of the variants without activity.

B1: tRNA (parent)
chain: GUUCCGUUGGCGUAAUGGUAACGCGUCUCCCUCCUAAGGAGAAGACUGCGGGUUCGAGUCCCGUACGGAACG

Variants of: B1
Test: yeast fitness relative to wild type (ratio to wild type); higher = fitter; tRNA-Arg(CCU), competitive growth, 37 C, YPD
Procedure, shortened: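 A pool of Saccharomyces cerevisiae strains, each with a tRNA-Arg(CCU) gene variant at the native genomic locus, was competed in YPD at 37°C for 24 hours across six parallel replicates. The variants had been chemically synthesised at a 3% per-site mutation rate over 69 sites, and gene amplicons before and after competition were read by 100-nucleotide paired-end sequencing. Darwinian fitness relative to wild type rested on changes in genotype frequencies. Genotypes required ≥ 100 starting reads, and estimates < 0.5 were set to 0.5.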

Variant	yeast fitness
GUUCCGUUGCUGUAAUGGUAACGCGUCUCCCUCCUAAGGAGAAGACUGAGGGUUCGAGUCCCGUACGGAACG [G10C C11U C49A]	0.562
GUUCCGUUGCUGUAAUGGUAACGCGUCUCCCUCCUAAGGAGAAGACUGAGGGUUCGAGUCCCGUCCGGAACG [G10C C11U C49A A65C]	≤ 0.5
GUUCCGUUGCCGUAAUGGUAAAGGGUCUCCCUCCUAAGGAGAAGACUGCGGGUUCGAGUCCCGUUCGGAACG [G10C C22A C24G A65U]	≤ 0.5
GUUCCGUUGCCGUAAUGGUAAAGGGUCUCCCUCCUAAGGAGAAGACUGCGGGUUCGAGUCCCGUACGGACCG [G10C C22A C24G A70C]	0.531
GUUCCGUUGCCGUAAUGGUAAAGGGUCUCCCUCCUAAGGAGAAGACUGCGGGAUCCAGUCCUGUACGGAACG [G10C C22A C24G U53A G56C C62U]	≤ 0.5
GUUCCGUUGCCGUAAUGGUAAAGCGUCUGCCUCCUAAGGAGAAGACUGGGGGUUCGAGUCCCGUACGGAACG [G10C C22A C29G C49G]	≤ 0.5
GUUCCGUUGCCGUAAUGGUAAAGCGUCUCCCUACUAAGGAGAAGACUGCGGGUUCGAGUCCCGUACGGAACG [G10C C22A C33A]	0.538
GUUCCGUUGCCGUAAUGGUAAAGCGUCUCCCUCCCAAGGAGAAGACUGCGGGUUCGAGUGUCAUACGGAACG [G10C C22A U35C C60G C61U G63A]	≤ 0.5
GUUCCGUUGCCGUAAUGGUAAGGCGUCUACCUCCUAAGGAAAAGAUUGCGGGUUCGAGUCCCGUCCGGAACG [G10C C22G C29A G41A C46U A65C]	≤ 0.5
GUUCCGUUGCCGUAAUGGUAAGGCGUCUCUCUCCUAAGGAGAAGACUGCGGGUUUGAGUCCCGUACGGAACG [G10C C22G C30U C55U]	≤ 0.5
GUUCCGUUGCCGUAAUGGUAAUGCGUCUCCCUCCUAAGGAGUAGACUGCGGGUUCGAGUGCCGUACGGAACG [G10C C22U A42U C60G]	≤ 0.5
GUUCCGUUGCCGUAAUGGUAAUGCGUCUCCCUCCUAAGGAGAAGACUGCGGGUUCGAGUCCCGUCCGGAACG [G10C C22U A65C]	≤ 0.5
GUUCCGUUGCCGUAAUGGUAAUGAGUCCCCCUCCUAAGGAGAAGGCUGCGGGUUCGAGUCCCGUACGGAACG [G10C C22U C24A U28C A45G]	≤ 0.5
GUUCCGUUGCCGUAAUGGUAAUGCGUCUCGCUCCUAAGGCGAAGACUGCAGGUUCGAGUGCCGUACGGAACG [G10C C22U C30G A40C G50A C60G]	≤ 0.5
GUUCCGUUGCCGUAAUGGUAAUGCGUCUCCCUUCCAAGGAGAAGACUGCGGGUUCGAGUCCCGUACGGAACG [G10C C22U C33U U35C]	≤ 0.5
GUUCCGUUGCCGUAAUGGUAAUGCGUCUCCCUCCUAAGGAGAAGACUGUGGGUUCGAGUCCCGUACGGAGCG [G10C C22U C49U A70G]	≤ 0.5
GUUCCGUUGCCGUAAUGGUAAUGCGUCUCCCUCCUAAGGAGAAGACUGCGGGUUCGAGUUACCUUCGGAACG [G10C C22U C60U C61A G63C A65U]	≤ 0.5
GUUCCGUUGCCGUAAUGGUAAUGCGUCUCCCUCCUAAGGAGAAGACUGCGGAUUCGAGUCCCGUACGGAACG [G10C C22U G52A]	≤ 0.5
GUUCCGUUGCCGUAAUGGUAACGAGUCUCGCUCCUAAGGGGAAGACGGCGGGUUUGAGUCCCGUACGGAACG [G10C C24A C30G A40G U47G C55U]	≤ 0.5

Variant	yeast fitness
GUUCCGUUGCCGUAAUGGUAACGAGUCUCCCUCCUAAGGAGAAGAUUGCGGGUUCGAGUCCCGUACGGAACG [G10C C24A C46U]	≤ 0.5
GUUCCGUUGCCGUAAUGGUAACGAGUCUCCCUCCUAAGGAGAAGACUGCGGAUUCGAGUCCCGUACGGAACG [G10C C24A G52A]	≤ 0.5
GUUCCGUUGCCGUAAUGGUAACGGGUCUCCCUCCUAAGGAGAAGACUGCGGGUUCGAGUCCCGUACGGAUCG [G10C C24G A70U]	≤ 0.5
GUUCCGUUGCCGUAAUGGUAACGGGUUUCCCUUCUAAGGAGAAGACUGCCGGUUCGAGUCCCGUACGAAACG [G10C C24G C27U C33U G50C G68A]	≤ 0.5
GUUCCGUUGCCGUAAUGGUAACGGGUCUCCCUCCUAAGGAGAAGAUUGCGGGUUCGAGUCCCGUACGGAACG [G10C C24G C46U]	0.702
GUUCCGUUGCCGUAAUGGUAACGGGUCUCCCUCCUAAGGAGAAGACUGGGGGUUCGAGUCCCGUACGGAACG [G10C C24G C49G]	≤ 0.5
GUUCCGUUGCCGUAAUGGUAACGGGUCUCCCUCCUAAGGAGAAGACUGGGGGUUAGAGUCCCGUACGGAACG [G10C C24G C49G C55A]	0.683
GUUCCGUUGCCGUAAUGGUAACGGGUCUCCCUCCUAAGGAGAAGACUGUGGGUUCGAGUCCCGUACGGAACG [G10C C24G C49U]	≤ 0.5
GUUCCGUUGCCGUAAUGGUAACGGGUCUCCCUCCUAAGGAGAAGACUGUGGGUUCGAGUCCCGUAUGGAACG [G10C C24G C49U C66U]	≤ 0.5
GUUCCGUUGCCGUAAUGGUAACGGGUCUCCCUCCUAAGGAGAAGACUGCGGGUUAGAGUCCCGUACGGAACG [G10C C24G C55A]	≤ 0.5
GUUCCGUUGCCGUAAUGGUAACGUGUCUACCUCCUAAGGAGGAGUGAGCAGGUUCGAGUCCCGGACGGAACG [G10C C24U C29A A42G A45U C46G U47A G50A U64G]	≤ 0.5
GUUCCGUUGCCGUAAUGGUAACGUGUCUGCCUCCUAAGGAGAAGACUGCGGGUUCGAGUCCCGUACGGAACG [G10C C24U C29G]	0.638
GUUCCGUUGCCGUAAUGGUAACGUGUCUCCCUCCUAAGGAGAAGACUGCGGGUUCGAGUCGCGUAUGGUACG [G10C C24U C61G C66U A69U]	≤ 0.5
GUUCCGUUGCCGUAAUGGUAACGUGUCUCCCUCCUAAGGAGAAGACUGCGGGUUCGAGUCCCGCACGGAACG [G10C C24U U64C]	≤ 0.5
GUUCCGUUGCCGUAAUGGUAACGCGUAUCCCUCCUAAGGAGAAGACUGCGGGUUCGAGUCCCGUACGGAACG [G10C C27A]	0.593
GUUCCGUUGCCGUAAUGGUAACGCGUGUCCCUCCUAAGGAGCAGACUGCGGGUUCGAGUCCCGUACGGAACG [G10C C27G A42C]	≤ 0.5
GUUCCGUUGCCGUAAUGGUAACGCGUGUCCCUCCUAAGGAGCAGACUGAGGGUUCGAGUCCCGUACAGAACG [G10C C27G A42C C49A G67A]	≤ 0.5
GUUCCGUUGCCGUAAUGGUAACGCGUGUCCCUCCUAAGGAGCAGACUGCGGGUUCGAGUCCCGUAUGGAACG [G10C C27G A42C C66U]	0.534
GUUCCGUUGCCGUAAUGGUAACGCGUGUCCCUCCUAAGGAGAAGACUGCGGGUUCGAGUCGCGUACGGAACG [G10C C27G C61G]	≤ 0.5
